From ChEMBL document CHEMBL3108757, “Synthesis and cytostatic evaluation of 4-N-alkanoyl and 4-N-alkyl gemcitabine analogues” (J Med Chem, 2014) come the findings set out here.

Data set [1] concerns HeLa. The experiment in a line: Cytostatic activity against human HeLa cells after 4 days by coulter counter analysis. It counts as functional, cell-based. The following applies: 96 h. In short, it runs like this:
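HeLa cervix carcinoma cultures exposed to compound, 4 days at 37 °C; viable cells counted by Coulter counter; IC50 is the concentration giving 50% inhibition of proliferation.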

The test system of data set [2] is MCF7. Kind of data set: Cytostatic activity against human MCF7 cells after 4 days by coulter counter analysis. The following applies: MCF7, 96 h.
Data set [3] concerns CCRF-CEM. Kind of data set: Cytostatic activity against human CEM cells after 3 days by coulter counter analysis. The class given is functional, cell-based. The following applies: 72 h. In short, it runs like this: (§1)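 CEM T-lymphocyte cultures exposed to compound, 3 days at 37 °C; living cells counted by Coulter counter; IC50 is the concentration inhibiting proliferation by 50%.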

Data set [4] deals with CCRF-CEM. The experiment in a line: Cytostatic activity against human dCK-deficient CEM cells after 3 days by coulter counter analysis. The class given is functional, cell-based. The note with it: 72 h. In a few lines: as §1
Data set [5] relates to L1210. Kind of data set: Cytostatic activity against mouse L1210 cells after 2 days by coulter counter analysis. It counts as functional, cell-based. The note with it: L1210, 48 h. In short, it runs like this:
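Murine leukemia L1210 cultures exposed to compound, 2 days at 37 °C; living cells counted by Coulter counter; IC50 is the concentration inhibiting proliferation by 50%.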

Data set [6] has as its target Deoxycytidine kinase (Homo sapiens) (UniProt P27707). Kind of data set: Activity at recombinant dCK (unknown origin) at 100 uM by HPLC analysis.
In data set [7] the test system is Serum. The experiment in a line: Metabolic stability in human serum assessed as dFdU formation at 100 uM up to 240 mins by HPLC analysis. It counts as ADME, cell-free. The note with it: 4 h. In a few lines:
(§2)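 Compound at 100 μM in 50% human serum in PBS, 37 °C; aliquots taken at 0, 60 and 240 min; reverse-phase RP-18 HPLC (acetonitrile/H₂O) resolving dFdU and gemcitabine.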

Data set [8] deals with CCRF-CEM. Kind of data set: Ratio of IC50 for human dCK-deficient CEM cells to IC50 for human CEM cells. It counts as functional.
Data set [9] concerns Liver. The experiment in a line: Prodrug conversion in mouse liver assessed as dFdU formation at 100 uM after 2 hrs by HPLC analysis. It counts as ADME, tissue-based. In a few lines: (§3)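 Compound at 100 μM in murine liver extract in PBS, 37 °C; sampled at 0, 30 and 120 min; reverse-phase RP-18 HPLC (acetonitrile/H₂O) resolving dFdU and gemcitabine.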
The subject of data set [10] is Serum. Kind of data set: Prodrug conversion in human serum assessed as gemicitabine formation at 100 uM by HPLC analysis. The class given is ADME, cell-free. In a few lines: as §2
For data set [11], the system named is Serum. The experiment in a line: Prodrug conversion in human serum assessed as dFdU formation at 100 uM up to 240 mins by HPLC analysis. The class given is ADME, cell-free. The note with it: 4 h. In a few lines: as §2
The test system of data set [12] is Liver. Kind of data set: Prodrug conversion in mouse liver at 100 uM after 2 hrs by HPLC analysis. The class given is ADME, tissue-based. In a few lines:
as §3

The test system of data set [13] is Liver. Kind of data set: Prodrug conversion in mouse liver assessed as dFdU formation at 100 uM by HPLC analysis. The class given is ADME, tissue-based. In a few lines: as §3
The test system of data set [14] is Liver. Kind of data set: Prodrug conversion in mouse liver assessed as gemicitabine formation at 100 uM by HPLC analysis. The class given is ADME, tissue-based. In short, it runs like this: as §3

Sequence of Deoxycytidine kinase (Homo sapiens) (P27707 whole entry, looked up): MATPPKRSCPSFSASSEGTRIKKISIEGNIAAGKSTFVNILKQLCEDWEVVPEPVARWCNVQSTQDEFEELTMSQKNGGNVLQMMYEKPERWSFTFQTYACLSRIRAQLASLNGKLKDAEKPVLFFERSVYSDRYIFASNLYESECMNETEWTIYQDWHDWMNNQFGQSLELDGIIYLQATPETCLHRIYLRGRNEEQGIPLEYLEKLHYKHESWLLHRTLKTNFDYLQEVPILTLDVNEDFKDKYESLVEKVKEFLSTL

The IC50 is the concentration that gives 50% inhibition. As for `CCCCCCCCCCC(=O)Nc1ccn([C@@H]2O[C@H](CO)[C@@H](O)C2(F)F)c(=O)n1`, the half-inhibitory concentration (IC50) in data set [1] is 0.0089 µM; in data set [2], 0.0053 µM; in [3], 0.06 µM; in [4] it was 5.8 µM; in data set [5] it was 0.014 µM.

For the compound `Nc1ccn([C@@H]2O[C@H](CO)[C@@H](O)C2(F)F)c(=O)n1` [GEMCITABINE], in [6], the Activity was found to be 15%. The half-maximal inhibitory concentration (IC50) in [1] worked out at 0.0099 µM; in [2] it was 0.0072 µM; in data set [3], 0.069 µM; in data set [4], 7.6 µM; in [5], 0.013 µM. In addition, the Stability result in data set [7] is listed as “Unstable”.

For `O=C(CCCCCCCCCCF)Nc1ccn([C@@H]2O[C@H](CO)[C@@H](O)C2(F)F)c(=O)n1`, in [6], the Activity was less than 1%. Moreover, the half-maximal inhibitory concentration (IC50) turned out to be 0.011 µM in data set [1]; 0.0077 µM in [2]; 0.059 µM in data set [3]; 7.2 µM in data set [4]; 0.053 µM in [5].

As for `C=CCCCCCCCCCCC(=O)Nc1ccn([C@@H]2O[C@H](CO)[C@@H](O)C2(F)F)c(=O)n1`, the Activity in data set [6] is less than 1%. Besides, the half-maximal inhibitory concentration (IC50) in [1] turned out to be 0.013 µM; in data set [2] it was 0.0079 µM; in data set [3] it was 0.069 µM; in data set [4], 6.8 µM; in data set [5], 0.021 µM.

Take `O=c1nc(NCCCCCCCCCCCF)ccn1[C@@H]1O[C@H](CO)[C@@H](O)C1(F)F`: the IC50 was found to be 17 µM in data set [1]; 26 µM in [2]; 28 µM in data set [3]; 134 µM in [4]; 28 µM in data set [5]. Also, the Ratio IC50 in data set [8] was found to be 4.8.

Consider `C=CCCCCCCC(=O)Nc1ccn([C@@H]2O[C@H](CO)[C@@H](O)C2(F)F)c(=O)n1`, for which the IC50 was 0.042 µM in data set [1]; 0.0079 µM in data set [2]; 0.14 µM in data set [3]; 20 µM in [4]; 0.024 µM in [5].

Take `C=CCCCCCCCCCNc1ccn([C@@H]2O[C@H](CO)[C@@H](O)C2(F)F)c(=O)n1`: the IC50 in [1] came out at 3.4 µM; in [2], 28 µM; in data set [3], 13 µM; in data set [4] it was 60 µM; in data set [5], 7 µM. In addition, the Ratio IC50 in data set [8] is 4.6.

Consider `O=c1nc(NCCCCCCCCCCCO)ccn1[C@@H]1O[C@H](CO)[C@@H](O)C1(F)F`, for which the half-inhibitory concentration (IC50) in data set [1] was found to be 22 µM; in data set [2], 27 µM; in [3], 86 µM; in [4], 140 µM; in data set [5], 29 µM. Also, the Stability entry in [9], in data set [10], in data set [11] and in data set [12] was “Stable” each time. Also, the “Ratio IC50” value in data set [8] is given as 2.

Turning to `C=CCCCCCCCCC(=O)Nc1ccn([C@@H]2O[C@H](CO)[C@@H](O)C2(F)F)c(=O)n1`, the IC50 was 0.012 µM in data set [1]; 0.0062 µM in data set [2]; 0.071 µM in data set [3]; 12 µM in data set [4]; 0.018 µM in data set [5].

With `O=C(CCCCCCCCCCO)Nc1ccn([C@@H]2O[C@H](CO)[C@@H](O)C2(F)F)c(=O)n1`, the IC50 is 0.049 µM in data set [1]; 0.0081 µM in [2]; 0.24 µM in [3]; 19 µM in [4]; 0.023 µM in data set [5]. Further, the Drug metabolism result in data set [13], in data set [10], in data set [11] and in data set [14] was “Active” throughout.

As for `CCCC(CCC)C(=O)Nc1ccn([C@@H]2O[C@H](CO)[C@@H](O)C2(F)F)c(=O)n1` [LY-2334737], the IC50 in data set [1] was determined as 0.76 µM; in data set [2], 0.55 µM; in [3], 5.2 µM; in data set [4] it was 161 µM; in data set [5], 1.1 µM.
